What is called IC50 is the concentration that gives 50% inhibition. Higher therefore signals a need for much substance.

Series [1] deals with PARP-1 (Homo sapiens, UniProt P09874). Put plainly: PARP-1 radioligand binding assay with [125I]KX1 in OVCAR8 cells. Put shortly: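 OVCAR8 ovarian cancer cells (BRCA1 methylated) seeded at 40,000 cells/well 24 h before the assay. Test compound diluted in RPMI (100 μM–0.064 nM), added with the [125I]KX1 radioligand, equilibrated 1 hr, then washed with PBS. Wells counted on a gamma counter. IC50 from non-linear sigmoidal dose-response fit, n=3; dose ranges were adjusted between repeats.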
PARP-1, sequence (P09874 whole entry): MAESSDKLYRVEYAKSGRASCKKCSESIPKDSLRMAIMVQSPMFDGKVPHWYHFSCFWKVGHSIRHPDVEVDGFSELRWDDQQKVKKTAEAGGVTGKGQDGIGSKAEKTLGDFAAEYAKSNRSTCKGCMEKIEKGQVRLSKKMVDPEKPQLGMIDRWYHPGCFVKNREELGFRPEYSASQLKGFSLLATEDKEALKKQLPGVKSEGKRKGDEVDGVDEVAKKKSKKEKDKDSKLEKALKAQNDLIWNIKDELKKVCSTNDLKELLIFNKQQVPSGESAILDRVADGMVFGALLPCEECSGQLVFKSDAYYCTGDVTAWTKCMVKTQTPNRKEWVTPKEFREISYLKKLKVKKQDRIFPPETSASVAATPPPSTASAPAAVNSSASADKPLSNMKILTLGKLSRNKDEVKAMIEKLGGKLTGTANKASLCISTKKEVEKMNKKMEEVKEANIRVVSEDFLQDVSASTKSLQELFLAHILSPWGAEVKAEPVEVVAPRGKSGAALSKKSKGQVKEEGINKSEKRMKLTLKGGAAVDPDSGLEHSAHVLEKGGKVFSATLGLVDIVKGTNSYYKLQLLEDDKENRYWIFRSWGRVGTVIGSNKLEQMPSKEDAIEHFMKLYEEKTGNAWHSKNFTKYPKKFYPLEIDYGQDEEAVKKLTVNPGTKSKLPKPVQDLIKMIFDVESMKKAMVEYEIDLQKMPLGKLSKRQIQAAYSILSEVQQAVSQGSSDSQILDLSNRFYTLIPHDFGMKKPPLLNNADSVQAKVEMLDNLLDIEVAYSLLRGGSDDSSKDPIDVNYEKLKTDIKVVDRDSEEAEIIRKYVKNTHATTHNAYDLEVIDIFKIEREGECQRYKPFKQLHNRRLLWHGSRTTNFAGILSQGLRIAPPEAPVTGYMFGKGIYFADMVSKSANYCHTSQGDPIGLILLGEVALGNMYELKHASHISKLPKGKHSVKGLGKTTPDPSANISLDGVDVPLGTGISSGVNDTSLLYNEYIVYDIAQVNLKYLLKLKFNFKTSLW

Series [2] concerns P-gp. Particulars: cited from earlier work.
The target in series [3] is recombinant human P-gp (Homo sapiens, UniProt P08183). Put plainly: Pgp-Glo assay. Particulars: for Luminescence from unmetabolized ATP (P-gp ATPase stimulation or inhibition): 20 μM compound, 5 mM ATP, 1 hr at 37°C, normalized to Na3VO4.
recombinant human P-gp, sequence (P08183 whole entry): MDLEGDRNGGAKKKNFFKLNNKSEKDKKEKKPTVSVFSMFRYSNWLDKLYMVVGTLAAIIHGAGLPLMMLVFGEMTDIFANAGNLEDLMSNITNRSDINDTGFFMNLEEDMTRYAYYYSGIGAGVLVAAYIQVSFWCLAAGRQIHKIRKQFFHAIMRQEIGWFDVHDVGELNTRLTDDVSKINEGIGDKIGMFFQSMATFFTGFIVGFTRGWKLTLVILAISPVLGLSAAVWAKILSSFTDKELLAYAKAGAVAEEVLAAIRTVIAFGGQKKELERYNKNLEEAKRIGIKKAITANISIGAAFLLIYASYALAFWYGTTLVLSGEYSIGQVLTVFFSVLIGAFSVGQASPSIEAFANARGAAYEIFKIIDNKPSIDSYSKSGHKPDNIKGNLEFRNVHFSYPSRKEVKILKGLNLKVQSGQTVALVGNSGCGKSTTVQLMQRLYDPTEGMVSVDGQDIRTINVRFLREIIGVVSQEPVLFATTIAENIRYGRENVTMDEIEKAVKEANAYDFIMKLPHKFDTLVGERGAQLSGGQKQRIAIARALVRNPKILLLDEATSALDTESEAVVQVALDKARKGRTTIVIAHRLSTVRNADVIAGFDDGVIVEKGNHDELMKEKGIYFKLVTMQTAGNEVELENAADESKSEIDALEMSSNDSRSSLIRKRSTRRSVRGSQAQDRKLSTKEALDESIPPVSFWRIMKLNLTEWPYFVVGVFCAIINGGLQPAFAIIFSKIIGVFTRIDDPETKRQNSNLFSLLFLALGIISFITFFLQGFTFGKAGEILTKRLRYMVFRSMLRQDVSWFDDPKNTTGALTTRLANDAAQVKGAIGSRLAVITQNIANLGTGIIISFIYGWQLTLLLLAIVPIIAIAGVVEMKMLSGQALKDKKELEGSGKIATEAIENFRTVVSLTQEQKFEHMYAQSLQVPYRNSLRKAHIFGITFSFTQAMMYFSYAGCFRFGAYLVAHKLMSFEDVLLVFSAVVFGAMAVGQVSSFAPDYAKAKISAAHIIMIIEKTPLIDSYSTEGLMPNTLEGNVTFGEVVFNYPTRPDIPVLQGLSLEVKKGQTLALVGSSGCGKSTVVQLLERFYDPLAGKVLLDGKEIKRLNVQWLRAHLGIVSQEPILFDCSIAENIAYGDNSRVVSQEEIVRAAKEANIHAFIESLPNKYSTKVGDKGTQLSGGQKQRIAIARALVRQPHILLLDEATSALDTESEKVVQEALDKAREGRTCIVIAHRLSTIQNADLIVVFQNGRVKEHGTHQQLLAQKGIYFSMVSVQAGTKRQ

Where two headings read alike, the source gives them in different places.

On to `O=C(c1cc(Cc2n[nH]c(=O)c3ccccc23)ccc1F)N1CC(OCCF)C1` [Compound 9b, 4-(4-fluoro-3-(3-(2-fluoroethoxy)azetidine-1-carbonyl)benzyl)phthalazin-1(2H)-one], for which the IC50 in series [1] was 7.5 ± 1.1 nM.

`O=C(c1cc(Cc2n[nH]c(=O)c3ccccc23)ccc1F)N1CC[C@@H](OCCF)C1` [Compound 9c, (R)-4-(4-fluoro-3-(3-(2-fluoroethoxy)pyrrolidine-1-carbonyl)benzyl)phthalazin-1(2H)-one] came in with an IC50 in series [1] of 10.1 ± 1.1 nM.

Turning to `O=C(c1cc(Cc2n[nH]c(=O)c3ccccc23)ccc1F)N1CCCC(OCCF)CC1` (stereo not drawn) [Compound 9f, 4-(4-fluoro-3-(4-(2-fluoroethoxy)azepane-1-carbonyl)benzyl)phthalazin-1(2H)-one], the IC50 in series [1] is 5.6 ± 1.1 nM.

Take `O=C(c1cc(Cc2n[nH]c(=O)c3ccccc23)ccc1F)N1CC[C@H](OCCF)C1` [Compound 9d, (S)-4-(4-fluoro-3-(3-(2-fluoroethoxy)pyrrolidine-1-carbonyl)benzyl)phthalazin-1(2H)-one]: the IC50 in series [1] was 6.8 nM.

On to `O=C(c1cc(Cc2n[nH]c(=O)c3ccccc23)ccc1F)N1CCN(C(=O)C2CC2)CC1` [olaparib], for which the P-gp substrate status result in series [2] is “known substrates for P-gp”.

On to `O=C(c1cc(Cc2n[nH]c(=O)c3ccccc23)ccc1F)N1CCC(OCCF)CC1` [Compound 9e, 4-(4-fluoro-3-(4-(2-fluoroethoxy)piperidine-1-carbonyl)benzyl)phthalazin-1(2H)-one], for which, in series [1], the IC50 came out at 3.9 ± 1.2 nM. The “Luminescence from unmetabolized ATP (P-gp ATPase stimulation or inhibition)” value in series [3] is reported as “increased luminescence”. For the same compound, in series [3] (authors' conclusion from the P-gp assay), the P-gp substrate status entry is listed as “weak substrate for P-gp”.

Take `O=C(c1cc(Cc2n[nH]c(=O)c3ccccc23)ccc1F)N1CC2(CC(c3ccc(F)cc3)C2)C1` [Compound 17, 4-(4-fluoro-3-(6-(4-fluorophenyl)-2-azaspiro[3.3]heptane-2-carbonyl)benzyl)phthalazin-1(2H)-one]: the IC50 in series [1] is 2.8 nM. Further, the “Luminescence from unmetabolized ATP (P-gp ATPase stimulation or inhibition)” value in series [3] is recorded as “increased luminescence”.

In the case of `O=C(c1cc(Cc2n[nH]c(=O)c3ccccc23)ccc1F)N1CCC(c2ccc(F)cc2)CC1` [Compound 11b, 4-(4-fluoro-3-(4-(4-fluorophenyl)piperidine-1-carbonyl)benzyl)phthalazin-1(2H)-one], the IC50 in series [1] is 1.3 nM. Moreover, the “Luminescence from unmetabolized ATP (P-gp ATPase stimulation or inhibition)” value in series [3] is given as “increased luminescence”.

For `O=C(c1cc(Cc2n[nH]c(=O)c3ccccc23)ccc1F)N1CC2(CC(OCCF)C2)C1` [Compound 9a, 4-(4-fluoro-3-(6-(2-fluoroethoxy)-2-azaspiro[3.3]heptane-2-carbonyl)benzyl)phthalazin-1(2H)-one], in series [1], the IC50 came out at 10.7 ± 1.1 nM.

For `C[C@]12CCCN1CC1=NNC(=O)c3cc(F)cc4[nH]c2c1c34` [BGB-290], the P-gp substrate status result in series [2] is reported as “weak P-gp substrates”.

For `C[C@]1(c2nc3c(C(N)=O)cccc3[nH]2)CCCN1` [veliparib], the P-gp substrate status result in series [2] is recorded as “weak P-gp substrates”.

With `O=C(c1cc(Cc2n[nH]c(=O)c3ccccc23)ccc1F)N1CCN(c2ccc(F)cc2)CC1` [Compound 11a, 4-(4-fluoro-3-(4-(4-fluorophenyl)piperazine-1-carbonyl)benzyl)phthalazin-1(2H)-one], the IC50 in series [1] was determined as 0.6 ± 1.2 nM.

Take `O=C(c1cc(Cc2n[nH]c(=O)c3ccccc23)ccc1F)N1CC2(C1)CN(c1ccc(F)cc1)C2` [Compound 14, 4-(4-fluoro-3-(6-(4-fluorophenyl)-2,6-diazaspiro[3.3]heptane-2-carbonyl)benzyl)phthalazin-1(2H)-one]: the IC50 in series [1] came to 0.3 nM. In addition, the “Luminescence from unmetabolized ATP (P-gp ATPase stimulation or inhibition)” value in series [3] is given as “increased luminescence”.

As to `[Na+].[Na+].[Na+].[O]=[V]([O-])([O-])[O-]` [Na3VO4, reference compound], the “Luminescence from unmetabolized ATP (P-gp ATPase stimulation or inhibition)” value in series [3] is on record as “increased luminescence”.

Take `COC1CCN(C(=O)c2cc(Cc3n[nH]c(=O)c4ccccc34)ccc2F)CC1` [Compound 2, AZD2461]: the values for the P-gp substrate status result in series [2] and in series [2] (listed as AZD2461) were “weak P-gp substrates” and “poor P-gp substrate”, respectively.
